The values that follow come from ChEMBL document CHEMBL1124260, “Synthesis and antitumor activity of quaternary ellipticine glycosides, a series of novel and highly active antitumor agents” (1988).

The test system of test [1] is Mus musculus. Put plainly: Number of survivors out of 6 ip implanted L1210 leukemia mouse tested after 80 days at 2.5 mg/kg. Type of test: functional. Conditions: route intraperitoneal. The essentials:
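Female BDF1 mice implanted ip with ascitic fluid holding 10^5 L1210 cells. Saline-dissolved drug given ip daily on days 1-5, starting 24 h after implant. Six mice per dose group, followed 80 days. Survivors/total counted at day 80; ILS % from mean survival time vs controls.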

For test [2], the system named is Mus musculus. Put plainly: Antitumor activity against ip implanted L1210 leukemia in mouse after ip administration of 2.5 mg/kg for 5 days expressed as increase in mean life span. Type of test: functional. The settings on record: 120 h, route intraperitoneal. In outline:
(§1)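 Drug was dissolved in 0.9% NaCl, diluted just before use and given ip once daily for 5 consecutive days, starting 24 h after transplant. ILS % = mean survival time of treated vs control mice, observed for 80 days.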

In test [3] the test system is Mus musculus. The experiment in a line: Antitumor activity against ip implanted L1210 leukemia in mouse after ip administration of 5 mg/kg for 5 days expressed as increase in mean life span. The format is functional. The settings on record: Mus musculus, L1210, ip, 120 h, route intraperitoneal. In outline: as §1
Test [4] concerns Mus musculus. Put plainly: Antitumor activity against ip implanted syngeneic P388 leukemia in mouse after ip administration of 5 mg/kg for 5 days expressed as increase in mean life span. Conditions: 120 h, route intraperitoneal. The format is functional. The essentials:
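Saline-dissolved drug was given ip daily for 5 consecutive days, beginning 24 h post-transplant. ILS % was calculated from treated vs control mean survival time over an 80-day observation period.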

Test [5] relates to Mus musculus. Put plainly: Inhibition of sc implanted syngeneic colon 38 carcinoma by ip administration at 5 mg/kg on 1, 3, 5, 7, 9 days measured as inhibition ratio. The format is functional. Conditions: route subcutaneous. The essentials:
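Tumor homogenate (70 mg) implanted into the axillary region of female BDF1 mice. Drug dissolved in 0.9% NaCl and diluted with saline just before use, then given ip on days 1, 3, 5, 7 and 9. Tumor length and width were measured by caliper on day 20 after inoculation and converted to estimated weight. Result reported as treated vs control tumor weight, T/C %.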

For test [6], the system named is Mus musculus. Put plainly: Effect on ip implanted syngeneic B16 melanoma by ip administration for 9 days at 2.5 mg/kg was measured as increase in mean life span. Conditions: 216 h.

By ILS is commonly meant the gain in survival time of treated over control animals, in per cent. Broadly, the T/C is the ratio of treated to control.

`Cc1c2cc[n+]([C@H]3O[C@@H](CO)[C@H](O)[C@@H](O)[C@@H]3O)cc2c(C)c2c1[nH]c1ccc(O)cc12.[Br-]` yielded a Cures in the test with Mus musculus [1] of 0. Also, the increase in life span (ILS) at 2.5 mg/kg in the test with Mus musculus [2] was 58%.

On to `CC(=O)[O-].Cc1c2cc[n+](C)cc2c(C)c2c1[nH]c1ccc(O)cc12` [ELLIPTINIUM ACETATE], for which the increase in lifespan (ILS) at 5 mg/kg was 48% with Mus musculus [3] and 90% with Mus musculus [4]. Moreover, in the test with Mus musculus [5], the T/C worked out at 38%. Further, in the test with Mus musculus [6], the ILS at 2.5 mg/kg came out at 35%.
